Reference: ChEMBL document CHEMBL1153240, “Microwave assisted synthesis and in vitro cytotoxicities of substituted (Z)-2-amino-5-(1-benzyl-1H-indol-3-yl)methylene-1-methyl-1H-imidazol-4(5H)-ones against human tumor cell lines” (2010)

Columns and labels:
Type in all cases: functional
[1] = test system: UACC-257; experiment: Cytotoxicity against human UACC257 cells
Summary of the method: (§1)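 NCI 60 human tumor cell line panel, five-dose dose-response study. Cytotoxic effect was plotted against log10 drug concentration for each cell line. GI50 is the molar concentration giving 50% reduction in net protein increase versus control cells. LC50 is the concentration lethal to 50% of cells.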

[2] = test system: DU-145; experiment: Cytotoxicity against human DU145 cells
Summary of the method: (§2)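 NCI 60-cell-line panel, five-dose response study. Effect is plotted against log10 drug concentration for each cell line. GI50 is the molar concentration giving a 50% reduction in net protein increase relative to control cells. LC50 is the concentration lethal to 50% of cells.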

[3] = test system: IGROV-1; experiment: Cytotoxicity against human IGROV1 cells; summary of the method: as §2
[4] = test system: SW-620; experiment: Cytotoxicity against human SW620 cells; summary of the method: as §1
[5] = test system: NCI/ADR-RES; experiment: Cytotoxicity against human NCI/ADR-RES cells; summary of the method: as §2
[6] = test system: MCF7; experiment: Cytotoxicity against human MCF7 cells; summary of the method: as §2
[7] = test system: OVCAR-3; experiment: Cytotoxicity against human OVCAR-3 cells; summary of the method: as §2
[8] = test system: SR; experiment: Cytotoxicity against human SR cells; summary of the method: as §2
[9] = test system: SF-295; experiment: Cytotoxicity against human SF295 cells; summary of the method: as §2
[10] = test system: HCT-116; experiment: Cytotoxicity against human HCT116 cells; summary of the method: as §2
[11] = test system: SK-MEL-5; experiment: Cytotoxicity against human SK-MEL-5 cells; summary of the method: as §2
[12] = test system: M14; experiment: Cytotoxicity against human M14 cells; summary of the method: as §2
[13] = test system: Malme-3M; experiment: Cytotoxicity against human MALME-3M cells; summary of the method: as §2
[14] = test system: RXF 393; experiment: Cytotoxicity against human RXF393 cells; summary of the method: as §2
[15] = test system: K562; experiment: Cytotoxicity against human K562 cells; summary of the method: as §2
[16] = test system: MDA-MB-435; experiment: Cytotoxicity against human MDA-MB-435 cells
Summary of the method: (§3)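 NCI 60-cell-line panel, five-concentration dose-response. Cytotoxic effect was plotted against log10 drug concentration for each line. GI50 is the molar concentration giving a 50% reduction in net protein increase relative to control cells. LC50 is the concentration lethal to 50% of cells. Both were read from the curves.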

[17] = Cytotoxicity against human Hs 578T cells; summary of the method: as §2
[18] = test system: NCI-H226; experiment: Cytotoxicity against human NCI-H226 cells; summary of the method: as §2
[19] = Cytotoxicity against human […] cells; summary of the method: as §2
[20] = test system: SF-268; experiment: Cytotoxicity against human SF268 cells; summary of the method: as §2
[21] = test system: ACHN; experiment: Cytotoxicity against human ACHN cells; summary of the method: as §2
[22] = test system: UO-31; experiment: Cytotoxicity against human UO31 cells; summary of the method: as §1
[23] = test system: NCI-H522; experiment: Cytotoxicity against human NCI-H522 cells; summary of the method: as §2
[24] = test system: LOX IMVI; experiment: Cytotoxicity against human LOXIMVI cells; summary of the method: as §2
[25] = test system: 786-0; experiment: Cytotoxicity against human 786-0 cells; summary of the method: as §2
[26] = test system: HL-60; experiment: Cytotoxicity against human HL60 cells; summary of the method: as §2
[27] = test system: SNB-75; experiment: Cytotoxicity against human SNB75 cells; summary of the method: as §2
[28] = test system: T47D; experiment: Cytotoxicity against human T47D cells; summary of the method: as §1
[29] = test system: KM12; experiment: Cytotoxicity against human KM12 cells; summary of the method: as §2
[30] = test system: HOP-92; experiment: Cytotoxicity against human HOP92 cells; summary of the method: as §2
[31] = test system: OVCAR-5; experiment: Cytotoxicity against human OVCAR5 cells; summary of the method: as §2
[32] = test system: NCI-H460; experiment: Cytotoxicity against human NCI-H460 cells; summary of the method: as §2
[33] = test system: HCT-15; experiment: Cytotoxicity against human HCT15 cells; summary of the method: as §2
[34] = test system: EKVX; experiment: Cytotoxicity against human EKVX cells; summary of the method: as §2
[35] = test system: HOP-62; experiment: Cytotoxicity against human HOP62 cells; summary of the method: as §2
[36] = test system: BT-549; experiment: Cytotoxicity against human BT549 cells; summary of the method: as §2
[37] = test system: SN12C; experiment: Cytotoxicity against human SN12C cells; summary of the method: as §2
[38] = test system: MDA-MB-231; experiment: Cytotoxicity against human MDA-MB-231 cells; summary of the method: as §2
[39] = test system: CAKI-1; experiment: Cytotoxicity against human Caki1 cells; summary of the method: as §2
[40] = test system: CCRF-CEM; experiment: Cytotoxicity against human CCRF-CEM cells; summary of the method: as §2
[41] = test system: SF-539; experiment: Cytotoxicity against human SF539 cells; summary of the method: as §2
[42] = test system: MOLT-4; experiment: Cytotoxicity against human MOLT4 cells; summary of the method: as §2
[43] = test system: TK-10; experiment: Cytotoxicity against human TK10 cells; summary of the method: as §1
[44] = test system: SK-MEL-2; experiment: Cytotoxicity against human SK-MEL-2 cells; summary of the method: as §2
[45] = test system: SK-OV-3; experiment: Cytotoxicity against human SKOV3 cells; summary of the method: as §2
[46] = test system: HCC 2998; experiment: Cytotoxicity against human HCC2998 cells; summary of the method: as §2
[47] = test system: NCI-H23; experiment: Cytotoxicity against human NCI-H23 cells; summary of the method: as §2
[48] = test system: OVCAR-4; experiment: Cytotoxicity against human OVCAR4 cells; summary of the method: as §2
[49] = test system: SNB-19; experiment: Cytotoxicity against human SNB19 cells; summary of the method: as §2
[50] = test system: HT-29; experiment: Cytotoxicity against human HT-29 cells; summary of the method: as §3
[51] = test system: PC-3; experiment: Cytotoxicity against human PC3 cells; summary of the method: as §2
[52] = test system: A498; experiment: Cytotoxicity against human A498 cells; summary of the method: as §2
[53] = test system: A549; experiment: Cytotoxicity against human A549 cells; summary of the method: as §2
[54] = test system: MDA-MB-468; experiment: Cytotoxicity against human MDA-MB-468 cells; summary of the method: as §2
[55] = test system: COLO 205; experiment: Cytotoxicity against human COLO205 cells; summary of the method: as §3
[56] = test system: U-251; experiment: Cytotoxicity against human U251 cells; summary of the method: as §1
[57] = test system: OVCAR-8; experiment: Cytotoxicity against human OVCAR8 cells; summary of the method: as §2
[58] = test system: SK-MEL-28; experiment: Cytotoxicity against human SK-MEL-28 cells; summary of the method: as §2
[59] = test system: NCI-H322M; experiment: Cytotoxicity against human NCI-H322M cells; summary of the method: as §2
[60] = read-out: LC50 (the source's name)

For CN1C(N)=NC(=O)/C1=C/c1cn(Cc2ccccc2Br)c2ccccc12, the GI50 [1] was 12.9 µM, the LC50 [1] was 66.9 µM and the GI50 [2] was 82.1 µM. It also gave a CC50 [2, 60] of 68.8 µM, a GI50 [3] of 20 µM and a CC50 [3, 60] of over 100 µM. For the same molecule, the GI50 [4] was 3.68 µM, the CC50 [4, 60] was 43.3 µM and the GI50 [5] was over 100 µM. For the same molecule, the CC50 [5, 60] was over 100 µM, the GI50 [6] was 2.25 µM and the CC50 [6, 60] was 48.1 µM. For the same molecule, the GI50 [7] was 1.95 µM, the CC50 [7, 60] was 7.35 µM and the GI50 [8] was 1.96 µM. For the same molecule, the CC50 [8, 60] was 72.7 µM, the GI50 [9] was 4.96 µM and the CC50 [9, 60] was over 100 µM. For the same molecule, the GI50 [10] was 2.42 µM, the CC50 [10, 60] was 30.9 µM and the GI50 [11] was 3.38 µM. It also gave an LC50 [11] of 42.3 µM, a GI50 [12] of 4.46 µM and an LC50 [12] of 47.8 µM. The GI50 [13] was 3.3 µM, the CC50 [13, 60] was 73.8 µM and the GI50 [14] was 2.77 µM. The CC50 [14, 60] was 53.7 µM, the GI50 [15] was 2.45 µM and the CC50 [15, 60] was 77.4 µM. For the same molecule, the GI50 [16] was 4.97 µM, the CC50 [16, 60] was 68.6 µM and the GI50 [17] was 3.97 µM. It also gave an LC50 [17] of over 100 µM, a GI50 [18] of 1.37 µM and an LC50 [18] of 69.9 µM. For the same molecule, the GI50 [19] was 1.19 µM, the LC50 (concentration lethal to 50% of cells) [19] was 65.9 µM and the GI50 [20] was 5.38 µM. It also gave a CC50 [20, 60] of 59.8 µM, a GI50 [21] of 11.8 µM and a CC50 [21, 60] of 59 µM. It also gave a GI50 [22] of 7.95 µM, a CC50 [22, 60] of over 100 µM and a GI50 [23] of 5.38 µM. It also gave an LC50 [23] of over 100 µM, a GI50 [24] of 1.97 µM and an LC50 [24] of 9.37 µM. It also gave a GI50 [25] of 6.15 µM, an LC50 [25] of 46.2 µM and a GI50 [26] of 1.85 µM. For the same molecule, the LC50 [26] was 21 µM, the GI50 [27] was 1.58 µM and the LC50 (concentration lethal to 50% of cells) [27] was 18.6 µM. For the same molecule, the GI50 [28] was 1.68 µM, the CC50 [28, 60] was 13.1 µM and the GI50 [29] was 5.71 µM. It also gave a CC50 [29, 60] of 50.8 µM, a GI50 [30] of 2.98 µM and a CC50 [30, 60] of 44.5 µM. For the same molecule, the GI50 [31] was 2.12 µM, the CC50 [31, 60] was 29 µM and the GI50 [32] was 3.95 µM. For the same molecule, the CC50 [32, 60] was 56.8 µM, the GI50 [33] was 19.8 µM and the CC50 [33, 60] was over 100 µM. The GI50 [34] was 58.1 µM, the CC50 [34, 60] was over 100 µM and the GI50 [35] was 8.78 µM. For the same molecule, the CC50 [35, 60] was 51.2 µM, the GI50 [36] was 2.05 µM and the CC50 [36, 60] was over 100 µM. For the same molecule, the GI50 [37] was 6.07 µM, the CC50 [37, 60] was 76.3 µM and the GI50 [38] was 4.07 µM. It also gave an LC50 [38] of 46.7 µM, a GI50 [39] of 68.1 µM and a CC50 [39, 60] of over 100 µM. It also gave a GI50 [40] of 2.54 µM, a CC50 [40, 60] of 36.2 µM and a GI50 [41] of 1.73 µM. The CC50 [41, 60] was 6.94 µM, the GI50 [42] was 4.57 µM and the CC50 [42, 60] was over 100 µM. It also gave a GI50 [43] of 6.84 µM, a CC50 [43, 60] of over 100 µM and a GI50 [44] of 5.73 µM. It also gave a CC50 [44, 60] of over 100 µM, a GI50 [45] of 11.9 µM and a CC50 [45, 60] of 49.9 µM. The GI50 [46] was 6.95 µM, the CC50 [46, 60] was 47.2 µM and the GI50 [47] was 8.07 µM. For the same molecule, the LC50 (concentration lethal to 50% of cells) [47] was 54.8 µM, the GI50 [48] was 2.41 µM and the CC50 [48, 60] was 25.2 µM. For the same molecule, the GI50 [49] was 4.5 µM, the CC50 [49, 60] was 43.8 µM and the GI50 [50] was 2.18 µM. For the same molecule, the CC50 [50, 60] was 6.94 µM, the GI50 [51] was 10.4 µM and the CC50 [51, 60] was 48.1 µM. It also gave a GI50 [52] of 13.9 µM, a CC50 [52, 60] of 53.1 µM and a GI50 [53] of 28.7 µM. For the same molecule, the CC50 [53, 60] was over 100 µM, the GI50 [54] was 1.69 µM and the LC50 [54] was 6.9 µM. The GI50 [55] was 2.21 µM, the CC50 [55, 60] was 12.3 µM and the GI50 [56] was 3.01 µM. The CC50 [56, 60] was 66.2 µM, the GI50 [57] was 10.1 µM and the CC50 [57, 60] was over 100 µM. For the same molecule, the GI50 [58] was 4.14 µM, the CC50 [58, 60] was 38.4 µM and the GI50 [59] was 11 µM. The CC50 [59, 60] was over 100 µM.
